Screens from PubChem BioAssay.
Sampled rows, rich in hits. Any-hit rate of the full collection: about 1.6%.
JMJD2C inh: inhibitors of GASC-1 histone demethylase, primary screen, biochemical, fluorescence, DELFIA europium; hit rate 0.069% among 330,000; inhibition, % at 2.35 µM; GST-JMJD2C(1-420) H3K9me3 demethylation;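 active = more than half of a compound's replicate wells show inhibition beyond 50%, single wells judged on their own value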;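 note: signal counts dimethyl H3K9 product captured on neutravidin plate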
Target sequence (Q9H3R0 1-420 limits assumed): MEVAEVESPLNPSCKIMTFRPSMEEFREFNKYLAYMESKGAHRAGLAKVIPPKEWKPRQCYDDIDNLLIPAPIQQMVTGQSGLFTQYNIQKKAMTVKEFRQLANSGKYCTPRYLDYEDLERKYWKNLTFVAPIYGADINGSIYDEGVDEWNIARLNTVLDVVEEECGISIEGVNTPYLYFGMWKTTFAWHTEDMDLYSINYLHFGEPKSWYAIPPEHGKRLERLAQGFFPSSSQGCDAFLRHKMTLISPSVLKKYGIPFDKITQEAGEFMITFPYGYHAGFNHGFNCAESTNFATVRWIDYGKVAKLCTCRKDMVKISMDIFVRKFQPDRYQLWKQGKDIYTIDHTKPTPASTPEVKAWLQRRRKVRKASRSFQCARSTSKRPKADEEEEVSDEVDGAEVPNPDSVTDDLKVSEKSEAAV
PAD4 FP inh: human PAD4 inhibitors, primary screen, biochemical, fluorescence polarization, 1536-well format. AID 485272, 2010. inhibition, % at 6.36 µM. hit rate 0.41% among 330,000. Protein-arginine deiminase type-4 (Homo sapiens), Q9UM07. recombinant PAD4, RCA probe fluorescence polarization;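 active = percent inhibition above a cutoff equal to the mean of all tested compounds plus 3 SD, cut at about 15% in these data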
GSTO1 inh: inhibitors of recombinant GSTO1, primary screen, counter-screen for RBBP9 inhibitor project, biochemical, fluorescence polarization. Glutathione S-transferase omega-1 (Homo sapiens), P78417. activity-based probe fluorescence polarization. inhibition, % at 5.96 µM. hit rate 1.1% among 300,000. AID 1974, 2009;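 active = inhibition above the campaign mean inhibition plus 3 SD, cut at about 35% in these data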
Target sequence (P78417 whole entry, looked up): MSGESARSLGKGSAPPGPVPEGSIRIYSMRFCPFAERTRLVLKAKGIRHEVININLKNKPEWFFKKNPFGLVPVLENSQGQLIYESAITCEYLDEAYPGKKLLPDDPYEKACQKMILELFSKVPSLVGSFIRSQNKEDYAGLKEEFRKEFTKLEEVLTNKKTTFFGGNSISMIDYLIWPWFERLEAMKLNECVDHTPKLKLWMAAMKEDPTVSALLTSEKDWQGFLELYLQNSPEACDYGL
TDP2 inh: human TDP2 enzyme inhibitors, primary screen, biochemical, epi absorbance, recombinant enzyme; Tyrosyl-DNA phosphodiesterase 2 (Homo sapiens), O95551; AID 720702, 2013; hit rate 0.34% among 370,000; inhibition, % at 12.8 µM; T5PNP hydrolysis, p-nitrophenol absorbance 415 nm;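 active = inhibition above the mean of all tested compounds plus 3 SD, set per campaign, cut at about 25% in these data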
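Evaluation: % inhibition relative to enzyme-containing and enzyme-free wells. Material: recombinant human TDP2. Benchmarks: enzyme-free and DMSO wells. Timing: enzyme reaction with compound for 2 h at 37 °C. Compound dosing: 12.8 µM only. Measured by: p-Nitrophenol epi absorbance. Reagent: T5PNP substrate at 5 mM, a TopII-DNA adduct mimic. Replication: single well per compound.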
SUMO HTRF inh: inhibitors of in vitro SUMOylation cascade, primary screen, biochemical, HTRF, uHTS; hit rate 0.36% among 290,000; inhibition, % at 35 µM; HTRF SUMOylation assay, SAE1/SAE2 + UBC9; SUMO-conjugating enzyme UBC9 (Homo sapiens), P63279; in the data active = inhibition above about 50%, passing the limit was not always enough
Apaf-1 inh: inhibitors of human Apaf-1 apoptosome, primary screen, biochemical, DEVD-Rh110 fluorescence, uHTS; hit rate 0.71% among 330,000; inhibition, % at 20 µM; Apoptotic protease-activating factor 1 (Homo sapiens), O14727; reconstituted apoptosome caspase-3 activity; active = inhibition of at least 40% at 20 µM
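detection = Rh110 fluorescence intensity | test system = biochemical Apaf-1 apoptosome reconstitution | also added = cytochrome c and DEVD-Rh110 substrate | schedule = 30 min plus 50 min, RT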
GSTO1 confirm: GSTO1 inhibitor hit confirmation, counter-screen for RBBP9 inhibitor project, biochemical, fluorescence polarization, triplicate; inhibition, % at 5.96 µM; recombinant GSTO1, probe fluorescence polarization; hit rate 54% among 2,400; shares compounds with GSTO1 inh; AID 2176, 2009;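 active = inhibition above the primary screen's cutoff, its mean inhibition plus 3 SD, cut at about 35% in these data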;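 note: loss of polarization as inhibitors block binding of rhodamine sulfonate ester activity probe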
PAD4 confirm: human PAD4 inhibitors, confirmation, biochemical, fluorescence polarization. shares compounds with PAD4 FP inh. recombinant PAD4, RCA probe fluorescence polarization. inhibition, % at 6.36 µM. hit rate 28% among 1,200;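 active = mean inhibition across replicates above the hit cutoff set by the earlier primary screen, cut at about 15% in these data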;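 note: inhibitors block active-site labeling by the probe so polarization falls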
Apaf-1 inh conf: Apaf-1 inhibitors, single-dose retest, confirmation, biochemical, fluorescence, DEVD-Rh110, 20 µM. AID 504614, 2011. hit rate 25% among 1,800. shares compounds with Apaf-1 inh. reconstituted apoptosome, caspase-3 DEVD-Rh110 fluorescence. inhibition, % at 20 µM;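 active = mean inhibition of at least 40% at 20 µM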
Rh110 interf inh: Rh110 fluorescence interference by putative Apaf-1 inhibitors, confirmation, artefact control for Apaf-1 inhibitor project, biochemical, 20 µM; 1,800 tested, under 10 active; shares compounds with Apaf-1 inh; activation (fluorescence interference), % at 20 µM; AID 504615, 2011; quenched caspase reaction;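 active = signal rise of 40% or more at 20 µM, treated as a fluorescence artifact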
Fluor interf inh: fluorescence interference of Apaf-1 inhibitor hits, dose response, artefact control for Apaf-1 inhibitor project. shares compounds with Apaf-1 inh. fluorescence interference counterscreen, Apaf-1 assay format. IC50, µM. 460 tested, under 10 active. AID 588538, 2011; call rule not given here
Numbers stand for hits; i = inactive; nt = not tested or not shown.

SMILES	JMJD2C inh	PAD4 FP inh	GSTO1 inh	TDP2 inh	SUMO HTRF inh	Apaf-1 inh	GSTO1 confirm	Apaf-1 inh conf	Rh110 interf inh	Fluor interf inh	others
CCOCCCNC1=C(Cl)C(=O)c2ccccc2C1=O	i	i	64.7	i	i	47.9	i	i	i	nt
O=C(NC1CCCCC1)C(C1CC1)n1c(=O)c(-c2ccco2)nc2ccccc21 (stereo not drawn)	nt	nt	nt	i	nt	nt	nt	nt	nt	nt
C[C@H]1C2CC(OC(=O)Nc3cccc(F)c3)C(C2)[C@H]2CCCCN21 (stereo partly drawn)	nt	nt	nt	i	nt	nt	nt	nt	nt	nt
CC(C)N1CC=C2C(C#N)=C(N)C(C#N)(C#N)C(c3ccccc3)C2C1 (stereo not drawn)	i	i	i	i	i	nt	nt	nt	nt	nt
COc1ccc(-c2noc(C3CCCN(C(=O)Nc4ccc(C)c(F)c4)C3)n2)cc1 (stereo not drawn)	nt	nt	nt	i	nt	nt	nt	nt	nt	nt
Cc1cccc(NC(=S)NN2CCOCC2)c1C	i	i	i	i	i	i	nt	nt	nt	nt
O=C1/C(=C/C=C/c2ccco2)SC(=S)N1NS(=O)(=O)c1ccccc1	i	65	i	i	60	i	nt	nt	nt	nt	PAD4 confirm=i
CCCC[n+]1ccn(C2=C([O-])c3ccccc3C(=O)/C2=N\S(=O)(=O)c2ccc(Br)cc2)c1	i	i	78.3	i	i	58.8	74.2	67.8	i	i
CN(C(=O)c1ccc(NC(=O)Cc2cccc([N+](=O)[O-])c2)cc1)C1CC1	i	35	nt	i	nt	i	nt	nt	nt	nt	PAD4 confirm=i
COC(=O)/C(=C/Nc1ccc(O)cc1)[N+](=O)[O-]	i	68.1	75.4	i	i	91.2	i	i	i	nt	PAD4 confirm=i
CCCCN1C(=N)N([C@@H](C)CN2CCC[C@H]2CN2C(N)=NC[C@H]2CC(C)C)C[C@H]1[C@H](C)CC	i	i	nt	i	nt	i	nt	nt	nt	nt
COC(=O)c1[nH]c(=O)c2ccccc2c1O	i	31	i	nt	i	91	nt	nt	nt	nt	PAD4 confirm=i
Cn1c(SCC(=O)C(C)(C)C)nnc1-c1ccncc1	i	i	i	i	i	i	nt	nt	nt	nt
COc1cc(N(C)C)ccc1C=c1c2ccccc2n2c1cc(-c1ccccc1)[n+]2C	nt	nt	nt	i	nt	nt	nt	nt	nt	nt
O=C(O)c1cccc(S(=O)(=O)Nc2ccc3oc(=O)sc3c2)c1	i	36.0	i	i	i	i	nt	nt	nt	nt	PAD4 confirm=i
COc1ccc(OC)c(/C=N\Nc2nccs2)c1	i	i	i	i	nt	i	nt	nt	nt	nt
O=[N+]([O-])c1ccc2nc(COCc3nc4ccccc4[nH]3)[nH]c2c1	nt	nt	nt	i	nt	nt	nt	nt	nt	nt
Cc1ccc(-n2c(SCC(=O)Nc3ccc(OCc4ccccc4)cc3)nnc2-c2cnccn2)cc1	nt	nt	nt	i	nt	nt	nt	nt	nt	nt
CCCSc1nnc(Sc2nnnn2-c2ccccc2)s1	i	35.3	i	i	i	i	nt	nt	nt	nt	PAD4 confirm=19.7
Cc1oc2c(cc(NS(=O)(=O)c3ccc(C(C)C)cc3)c3ccccc32)c1C(=O)O	i	i	i	i	i	i	nt	nt	nt	nt
COC(=O)CCC(=O)OC1(C)C(=O)C2=CN(CCCOC(C)C)C(c3ccc(OC)cc3)=CC2=C(Br)C1=O (stereo not drawn)	i	i	51.6	nt	i	79.3	65.1	71.1	i	i
Cc1[nH]c2ccccc2c1C(C#N)(C#N)C1C(=O)c2ccccc2C1=O	i	37	73	i	i	73	nt	45	i	i	PAD4 confirm=i
CCOC(=O)CSc1nnc(-c2cc(OC)c(OC)c(OC)c2)o1	i	i	i	i	i	i	nt	nt	nt	nt
Cc1[nH]n(-c2ccccc2)c(=O)c1C(C[N+](=O)[O-])c1ccccc1Cl (stereo not drawn)	i	i	42.9	i	i	79.1	i	i	i	nt
O=C1C(Cl)=C(N2CCC(C(=O)O)CC2)C(=O)c2ccccc21	i	19.6	80.4	nt	nt	74.9	79.1	52.6	i	i	PAD4 confirm=15.5
SMILES	JMJD2C inh	PAD4 FP inh	GSTO1 inh	TDP2 inh	SUMO HTRF inh	Apaf-1 inh	GSTO1 confirm	Apaf-1 inh conf	Rh110 interf inh	Fluor interf inh	others
CC(C)n1cnc2c(NCc3ccccc3)cc(N[C@H](C)CO)cc21	i	46	nt	nt	nt	97	nt	96	i	i	PAD4 confirm=32
COc1ccc([C@@H]2OC2(C(N)=O)C(N)=O)cc1	i	i	i	i	i	i	nt	nt	nt	nt
Cc1ccc(C(=O)N/C(=C\c2ccc(-c3ccccc3[N+](=O)[O-])o2)C(=O)NCCCN(C)C)cc1	i	i	43.7	i	i	55.8	i	46.4	i	i
O=C(CSc1nnc(-c2cccs2)o1)Nc1cccc2ccccc12	nt	nt	nt	i	nt	nt	nt	nt	nt	nt
CCC(=O)N1CCc2cc(Br)c(S(=O)(=O)NCCCN(CC)Cc3ccccc3)cc21	nt	nt	nt	i	nt	nt	nt	nt	nt	nt
Cc1ccc(S(=O)(=O)/N=C2\C(=O)c3ccccc3C([O-])=C2n2cc[n+](CCC(C)C)c2)cc1	i	i	75.8	nt	i	57.1	70.6	68.1	i	i
C(=N\Nc1nccc(-c2cccnc2)n1)/c1ccccc1	i	i	i	i	i	i	nt	nt	nt	nt
CCOC(=O)CC[C@@]1(C(=O)OCC)C[C@@H](CC(=O)NCCCN2CCCC2=O)C(=O)N2CCCC=C21	nt	nt	nt	i	nt	nt	nt	nt	nt	nt
